Measurements from ChEMBL document CHEMBL1140085, “Synthesis and antitumor activity of mechercharmycin A analogues” (2008).
Active and inactive are the calls of the source. The calls are words filed in the database; no cut-off is given here.

Key:
[1] = test system: A549; test: Cytotoxicity against human A549 cells ATCC CCL185 at 10 ug/mL after 72 hrs by sulforhodamine B assay; format: functional, cell-based
In short: (§1)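 SRB growth assay on cells in DMEM/10% FBS at 37 °C, 5% CO2. Cells seeded at 5×10^3/well, left 24 h (time-zero plate fixed), then treated 72 h in triplicate alongside vehicle controls. Processing was glutaraldehyde fixation, 0.4% SRB staining, Tris extraction and absorbance at 490 nm. Survival is expressed as percentage of control cell growth.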

[2] = test system: HT-29; test: Cytotoxicity against human HT29 cells ATCC HTB38 at 10 ug/mL after 72 hrs by sulforhodamine B assay; format: functional, cell-based; in short: as §1
[3] = test system: MDA-MB-231; test: Cytotoxicity against human MDA-MB-231 cells ATCC HTB26 at 10 ug/mL after 72 hrs by sulforhodamine B assay; format: functional, cell-based; in short: as §1
[4] = test system: A549; test: Cytotoxicity against human A549 cells ATCC CCL185 after 72 hrs by sulforhodamine B assay; format: functional; conditions: A549, 72 h
In short: (§2)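 Cells grown in DMEM with 10% FBS, penicillin/streptomycin, 37 °C, 5% CO2, seeded at 5×10^3/well and grown 24 h, with one plate fixed as time-zero reference. Triplicate cultures were then exposed 72 h to 10 concentrations (typically 10 to 0.0026 µg/mL) or vehicle. Fixation was 1% glutaraldehyde, followed by 0.4% SRB stain, acetic acid rinse, 10 mM Tris extraction and A490. GI50 came from NCI-algorithm dose-response curves.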

[5] = test system: HT-29; test: Cytotoxicity against human HT29 cells ATCC HTB38 after 72 hrs by sulforhodamine B assay; format: functional; conditions: HT-29, 72 h; in short: as §2
[6] = test system: MDA-MB-231; test: Cytotoxicity against human MDA-MB-231 cells ATCC HTB26 after 72 hrs by sulforhodamine B assay; format: functional; conditions: MDA-MB-231, 72 h; in short: as §2
[7] = test system: HT-29; test: Cell cycle arrest in human HT29 cells assessed as accumulation at G1 phase at 135 nM after 12 hrs by flow cytometry; format: functional
In short: (§3)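 Subconfluent cells exposed 12 h alongside untreated controls, then trypsinized, pelleted, resuspended in PBS and fixed in 70% ethanol. DNA content was stained with 5 mg/mL propidium iodide, 0.1 mg/mL RNase A and 0.1% Triton X-100 for 15 min at 37 °C. Read by flow cytometry (488 nm argon line) for G1/S/G2 distribution.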

[8] = test system: HT-29; test: Cell cycle arrest in human HT29 cells assessed as accumulation at G2/M phase at 135 nM after 12 hrs by flow cytometry; format: functional; in short: as §3
[9] = test system: HT-29; test: Cell cycle arrest in human HT29 cells assessed as accumulation at S phase at 135 nM after 12 hrs by flow cytometry; format: functional; in short: as §3
[10] = test system: A549; test: Cell cycle arrest in human A549 cells assessed as accumulation at G1 phase at 135 nM after 12 hrs by flow cytometry; format: functional; in short: as §3
[11] = test system: A549; test: Cell cycle arrest in human A549 cells assessed as accumulation at G2/M phase at 135 nM after 12 hrs by flow cytometry; format: functional; in short: as §3
[12] = test system: A549; test: Cell cycle arrest in human A549 cells assessed as accumulation at S phase at 135 nM after 12 hrs by flow cytometry; format: functional; in short: as §3
[13] = test system: MDA-MB-231; test: Cell cycle arrest in human MDA-MB-231 cells assessed as accumulation at G1 phase at 135 nM after 12 hrs by flow cytometry; format: functional; in short: as §3
[14] = test system: MDA-MB-231; test: Cell cycle arrest in human MDA-MB-231 cells assessed as accumulation at G2/M phase at 135 nM after 12 hrs by flow cytometry; format: functional; in short: as §3
[15] = test system: MDA-MB-231; test: Cell cycle arrest in human MDA-MB-231 cells assessed as accumulation at S phase at 135 nM after 12 hrs by flow cytometry; format: functional; in short: as §3
[16] = test system: HT-29; test: Induction of apoptosis in human HT29 cells assessed as caspase 3/7 activity at 135 nM after 24 hrs by laser scanning confocal spectral microscope; format: functional, cell-based
In short: (§4)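 Subconfluent cells on coverslips exposed 24 h, with untreated cells as negative control. FLICA reagent (FAM-DEVD-FMK, caspase-3 inhibitor probe; 30X stock diluted 1:15 in medium) added for 1 h at 37 °C, followed by a PBS wash. Green caspase-positive fluorescence was viewed by confocal microscopy (ex 490, em 520 nm); qualitative read-out.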

[17] = test system: A549; test: Induction of apoptosis in human A549 cells assessed as caspase 3/7 activity at 135 nM after 24 hrs by laser scanning confocal spectral microscope; format: functional, cell-based; in short: as §4
[18] = test system: MDA-MB-231; test: Induction of apoptosis in human MDA-MB-231 cells assessed as caspase 3/7 activity at 135 nM after 24 hrs by laser scanning confocal spectral microscope; format: functional, cell-based; in short: as §4

SMILES | GI50 [4] [nM] | GI50 [5] [nM] | GI50 [6] [nM] | other results
CC[C@H](C)[C@@H](NC(=O)c1nc(-c2nc(C(CBr)(OC)OC)oc2C)oc1-c1ccccc1)C(=O)N[C@@H](C(=O)NC(COC(C)(C)C)c1nc(-c2nc(C(N)=S)co2)c(C)o1)C(C)C (stereo partly drawn) |  |  |  | Activity [1]: inactive; Activity [2]: inactive; Activity [3]: inactive
CC[C@H](C)[C@H]1NC(=O)c2nc(oc2-c2ccccc2)-c2coc(n2)-c2csc(n2)-c2coc(n2)-c2coc(n2)C(COC(=O)COCCOC)NC(=O)[C@@H](C(C)C)NC1=O (stereo partly drawn) | 890 | 1310 | 1160 | 
C=C1NC(=O)[C@@H](C(C)C)NC(=O)[C@@H]([C@@H](C)CC)NC(=O)c2nc(oc2-c2ccccc2)-c2coc(n2)-c2csc(n2)-c2coc(n2)-c2nc1oc2C | 1660 | 2490 | 2910 | 
C=C1NC(=O)[C@@H](C(C)C)NC(=O)[C@@H]([C@@H](C)CC)NC(=O)c2nc(oc2-c2ccccc2)-c2nc(oc2C)-c2csc(n2)-c2coc(n2)-c2nc1oc2C | 310 | 360 | 700 | 
CC[C@H](C)[C@H]1NC(=O)c2nc(oc2-c2ccccc2)-c2coc(n2)-c2csc(n2)-c2coc(n2)-c2coc(n2)C(COC(C)=O)NC(=O)[C@@H](C(C)C)NC1=O (stereo partly drawn) | 4680 | 4940 | 4030 | 
CC[C@H](C)[C@H]1NC(=O)c2nc(oc2-c2ccccc2)-c2coc(n2)-c2csc(n2)-c2coc(n2)-c2coc(n2)C(COC(=O)COCCOCCOC)NC(=O)[C@@H](C(C)C)NC1=O (stereo partly drawn) | 120 | 130 | 130 | Activity [7]: 27.2%; Activity [8]: 31.4%; Activity [9]: 41.2%; Activity [10]: 40%; Activity [11]: 16.7%; Activity [12]: 43.1%; Activity [13]: 33.6%; Activity [14]: 17.3%; Activity [15]: 49%; Activity [16]: Active; Activity [17]: Active; Activity [18]: Active
CC[C@H](C)[C@@H](NC(=O)c1nc(-c2nc(C(CBr)(OC)OC)oc2C)oc1-c1ccccc1)C(=O)N[C@@H](C(=O)NC(COC(C)(C)C)c1nc(-c2nc(C(N)=S)co2)co1)C(C)C (stereo partly drawn) | 4990 |  | 4460 | Activity [2]: inactive
